# Most compounds without a hit are left out; they make up all but 6.4% or so of the library.
# CHOP inhibitor – CHOP inhibition in unfolded protein response | AID 2732 | 220,000 compounds, 3.8% hits | CHO-K1 CHOP-promoter luciferase, tunicamycin-induced, 15-18 h | inhibition, % at 10 µM;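 active = compounds that reduced the stress-induced luciferase reporter signal by more than about 70% of percent inhibition, limit read from the data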;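 also: 0% = tunicamycin plus vehicle and 100% = wells without tunicamycin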
# WT yeast gro inh – growth inhibition of WT yeast, mitochondrial fusion screen. mitochondrial fusion phenotypic screen, WT strain. inhibition, % at 10 µM. 190,000 compounds, 2.1% hits. AID 1362; in the data active = inhibition above about 58%; tested in S. cerevisiae
# EBV gp42 inh – inhibitors of Epstein-Barr virus glycoprotein 42; AID 1085; inhibition, % (tested at 21.74 µM); 220,000 compounds, 0.42% hits; Q1HVG2; Fluorescence polarization binding assay, mP read-out; in the data active = inhibition above about 50%
# Target sequence (Q1HVG2 whole entry, looked up): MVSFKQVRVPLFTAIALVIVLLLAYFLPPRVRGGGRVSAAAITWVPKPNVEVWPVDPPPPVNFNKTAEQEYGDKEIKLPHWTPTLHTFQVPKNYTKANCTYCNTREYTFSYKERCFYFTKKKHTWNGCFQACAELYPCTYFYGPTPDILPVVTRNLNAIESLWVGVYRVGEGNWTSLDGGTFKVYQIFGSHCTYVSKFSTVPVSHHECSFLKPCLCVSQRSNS
# NR3A LBD binder – modulators (binders) of human NR3A ligand-binding domain; NR3A LBD differential scanning fluorimetry, Tm shift; 0% = protein alone, 100% = glycine-bound protein; Tm shift relative to glycine control, % at 25 µM; 340,000 compounds, 2.5% hits; AID 1259313;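 active = melting temperature shift of at least 10% of the positive control shift, at one fixed dose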
# MPTP inh – blocks calcium-induced mitochondrial swelling; 360,000 compounds, 1.4% hits; AID 602449; inhibition, % at 10 µM; isolated mouse mitochondria, Ca2+ swelling absorbance, 30 min;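 active = inhibition of 50% or more, scaled per plate between neutral and stimulator controls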;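 also: 0% = DMSO wells given calcium and 100% = 1 mM EGTA wells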
# TbMetRS inhib – Trypanosoma brucei MetRS inhibition | 360,000 compounds, 0.4% hits | inhibition, % at 11.9 µM | purified T. brucei MetRS, ATP depletion, Kinase-Glo luminescence;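 active = inhibition above a per-plate cutoff of the control wells' mean inhibition plus 3 SD, cut at about 5.5% in these data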;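 also: 0% = DMSO wells median and 100% = median of wells with control inhibitor compound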
#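 Test system: purified T. brucei MetRS enzyme. Also added: ATP, methionine and E. coli bulk tRNA substrates. Compound: 11.9 µM single point. Schedule: 15 min enzyme-compound preincubation, 2 h reaction, 10 min detection, 25 °C. Signal: luciferase luminescence of residual ATP, Kinase-Glo. Evaluation: percent inhibition versus plate control medians. Controls: DMSO wells, low control.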
# * marks the source's active call; other numbers are inactive results; . = no result shown.
SMILES,CHOP inhibitor,WT yeast gro inh,EBV gp42 inh,NR3A LBD binder,MPTP inh,TbMetRS inhib
S=C(Nc1ccc2nc(-c3ccccn3)c(-c3ccccn3)nc2c1)N1CCCCCC1,-3,-5,7,0,-1,-1
O=S(=O)(c1cccc(-c2nc3n(n2)Cc2ccccc2-3)c1)N1CCCC1,-22,17,-8,13*,0,-1
CCOc1ccc(CCNC(=O)C2CCCN(c3nn4c(=O)cc(C)nc4s3)C2)cc1OCC (configuration not stated),45,-5,-4,1,0,0
CCCOc1ccccc1Cn1c(=O)oc2ccc(C)cc21,81*,28,-3,1,-1,0
Cc1cnc(NC(=O)Cc2c[nH]c3ccccc23)s1,21,-5,1,-1,0,-1
CC(=O)Nc1ccc(C(=O)c2ccccc2)cc1,16,3,-10,13*,4,0
C[C@H](CO)N1C[C@H](C)[C@@H](CN(C)C(=O)NC2CCCCC2)Oc2c(NC(=O)Nc3ccc(C(F)(F)F)cc3)cccc2C1=O,.,.,.,11*,1,0
CC(=O)Cc1nsc(NC(=O)c2ccc(-c3ccc(Cl)c(Cl)c3)o2)n1,-19,69*,8,3,16,-1
COc1ccc(CC(=O)Nc2nc(-c3cccc([N+](=O)[O-])c3)cs2)cc1,80*,8,-6,0,2,0
O=C(Nc1ccccn1)c1ccco1,13,70*,2,-3,0,0
CSc1ncccc1C(=O)Nc1ccc(S(=O)(=O)Nc2nccs2)cc1,14,-7,8,-3,-1,0
CC1Cc2ccccc2N1C(=O)CN1CCC(n2nnc3cc(C(F)(F)F)ccc32)CC1 (configuration not stated),41,-5,100*,-2,6,-1
O=C(OCC(=O)N1CCC(Cc2ccccc2)CC1)c1ccccc1,24,-2,-12,-1,1,-1
CN(C(=O)CC1C(=O)NCCN1Cc1ccc(F)cc1)C1CCOCC1 (configuration not stated),-1,.,4,-4,0,0
CCn1c(SCC(=O)Nc2ccccc2C)nnc1-c1ccccc1O,20,-2,3,-1,-1,0
Nc1nc(-c2cccnc2)nn1C(=O)Cc1ccccc1,78*,2,-1,0,-2,0
Cc1ccc2c(C(=O)N3CCN(c4ccccc4)CC3)cc(-c3cccnc3)nc2c1C,14,73*,-5,-1,-2,-1
CCN1CCc2c(OCC(=O)N3CCc4ccccc43)cccc2C1=O,17,-3,-2,.,.,.
O=C(O)c1ccccc1NS(=O)(=O)c1ccc(NNC(=S)Nc2ccc(OC(F)F)cc2)c([N+](=O)[O-])c1,10,18,19,6,-2,0
O=C(Nc1ccc(Nc2ccccc2)cc1)c1ccc(F)cc1,.,.,.,15*,0,0
COc1ccc(OCCNC(=O)c2cccc(Oc3ccc(C(F)(F)F)cc3[N+](=O)[O-])c2)cc1,14,6,-19,-4,28,0
COc1ccc(-c2ccnc3nc(N4CCN(c5ccccc5)CC4)nn23)cc1,72*,40,10,-6,7,1
CCOC(=O)COc1ccc2ccccc2c1/C=C/[N+](=O)[O-],109*,86*,-7,-2,1,0
CCN1CCN(C2=C(NS(=O)(=O)c3ccc(NC(C)=O)cc3)C(=O)c3ccccc3C2=O)CC1,.,.,.,15*,0,0
Cc1ccc2[nH]c(C)c(/C=N/Nc3nc4ccccc4s3)c2c1,78*,68,8,24*,0,-1
SMILES,CHOP inhibitor,WT yeast gro inh,EBV gp42 inh,NR3A LBD binder,MPTP inh,TbMetRS inhib
O=C(Nc1cccc(-c2cn3ccccc3n2)c1)c1cccc(Cl)c1,3,16,-29,16*,1,0
CCc1ccc(N2CC(C(=O)Nc3ccc(S(=O)(=O)NCC4CCCO4)cc3)CC2=O)cc1 (configuration not stated),.,.,.,-3,-2,1
O=C(COC(=O)Cc1ccc(Br)cc1)NC12CC3CC(CC(C3)C1)C2,70,84*,-5,-4,-2,0
CCN(CC)CCNCC(O)(c1ccc(Cl)cc1)c1ccc(Cl)cc1,-22,15,-20,2,6,-1
c1ccc(OCc2nnc3n2N=C(c2ccccc2)CS3)cc1,-11,5,-25,0,3,0
C[C@@H]1CN([C@@H](C)CO)C(=O)c2cccc(NS(C)(=O)=O)c2O[C@H]1CN(C)Cc1ccc(Oc2ccccc2)cc1,.,.,.,0,1,0
O=S(=O)(NCCOCC(F)(F)C(F)F)c1ccc2oc3ccccc3c2c1,85*,20,4,3,5,-1
Cc1ccc(C(c2sc3nc(C)nn3c2O)N2CCN(c3ccccc3F)CC2)cc1 (configuration not stated),45,5,-1,0,-2,0
CCC(=O)Oc1ccc(C(=O)Nc2ccc([N+](=O)[O-])cc2)cc1,-3,-6,-16,6,-2,0
O=c1cc(-c2ccccc2)c2c(O)cc(O)cc2o1,.,.,.,-7,1,0
Nc1cc(C(=O)OCC(=O)N2CCCC2)ccc1Cl,.,13,.,9,-1,-1
Cc1ccc(N(C)C(=O)C2CCN(S(=O)(=O)c3ccc4c(c3)oc(=O)n4C)CC2)cc1,47,-1,-19,0,-2,0
Nc1c(C(=O)NC2CCCC2)c2nc3ccccc3nc2n1N,74*,-11,-6,-20,-3,0
Cc1cc(=O)[nH]c(-n2nc(C)c(Oc3ccccc3O)c2C)n1,-4,-39,-14,-2,0,1
O=C(c1ccc(Cl)c(Cl)c1)N1CCN(c2ccccn2)CC1,.,.,.,0,0,-1
COc1ccc(/C=C/C(=O)NC2CCCCCCC2)cc1S(=O)(=O)N1CCOCC1,14,-10,10,-4,0,0
CCn1c(SCC(=O)Nc2nc3ccc(OC)cc3s2)nc2c1c(=O)n(C)c(=O)n2C,84*,29,-24,1,8,-1
Cc1sc(NC(=O)CSc2n[nH]c(N)n2)c(C#N)c1C,.,.,.,-5,0,0
Cc1cccc(COc2ccc(/C=N/NC(=O)c3nnn(-c4nonc4N)c3CN3CCCCC3)cc2)c1,.,.,.,13*,2,0
Cc1c(Cl)cccc1NC(=O)c1nc(C)n(-c2cc(OC(C)C)c(Cl)cc2Cl)n1,43,75*,-16,1,6,-1
O=C(c1ccc2c(=O)n(Cc3ccc4c(c3)OCO4)c(=S)[nH]c2c1)N1CCCCC1,92*,-6,-16,-1,8,0
CCCc1[nH]nc2c1C(c1cccc(OC(=O)c3ccco3)c1)C(C#N)=C(N)O2 (configuration not stated),18,-3,19,0,2,0
O=C(Nc1cccc(Cl)c1)c1cc(S(=O)(=O)N2CCOCC2)cs1,.,.,.,31*,-1,0
